The text below walks through data of ChEMBL document CHEMBL4152287, “Synthesis and characterization of novel classes of PDE10A inhibitors - 1H-1,3-benzodiazoles and imidazo[1,2-a]pyrimidines” (Eur J Med Chem, 2018).

The nature of data set [1]: Intrinsic clearance in rat liver microsomes in presence of NADP/G6P/G6P dehydrogenase/MgCl2 by LC/MS analysis. The format is ADME, microsome. Conditions: read-out: CLH. Put shortly:
(§1)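 Phase-1 liver microsomal stability assay for the named species, with intrinsic clearance reported in µl x min^-1 x mg^-1.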

A short description of data set [2]: Intrinsic clearance in human liver microsomes in presence of NADP/G6P/G6P dehydrogenase/MgCl2 by LC/MS analysis. It counts as ADME, microsome. The note with it: read-out: CLH. In a few lines:
as §1
(In general: Liver microsomes are vesicles of endoplasmic reticulum, rich in cytochrome P450 enzymes.)

Data set [3] is described as follows: Intrinsic clearance in mouse liver microsomes in presence of NADP/G6P/G6P dehydrogenase/MgCl2/metabolic phase 2 co-factor by LC/MS analysis. It counts as ADME, microsome. The note with it: read-out: CLH. Put shortly:
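Mouse liver microsomes incubated with both phase 1 and phase 2 co-factors, with intrinsic clearance expressed in µl x min^-1 x mg^-1.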

Data set [4] can be described thus: Intrinsic clearance in dog liver microsomes in presence of NADP/G6P/G6P dehydrogenase/MgCl2 by LC/MS analysis. It counts as ADME, Canis lupus familiaris, microsome. The note with it: read-out: CLH. In a few lines:
as §1

Data set [5] concerns the target T1, cAMP and cAMP-inhibited cGMP 3',5'-cyclic phosphodiesterase 10A (Homo sapiens, UniProt Q9Y233). Kind of data set: Inhibition of PDE10 (unknown origin).
A short description of data set [6]: Intrinsic clearance in rat liver microsomes. The format is ADME, microsome.
In data set [7] the target is T2, Dual specificity calcium/calmodulin-dependent 3',5'-cyclic nucleotide phosphodiesterase 1C (Homo sapiens, UniProt Q14123). Kind of data set: Inhibition of recombinant human N-terminal GST-tagged PDE1C (2 to 634 residues) expressed in baculovirus infected Sf9 cells at 100 nM using iFl-cAMP/iFl-cGMP as substrate by mobility shift assay relative to control.
Data set [8] has as its target T3, cGMP-dependent 3',5'-cyclic phosphodiesterase (Rattus norvegicus) (UniProt Q01062).
T3 sequence (whole entry): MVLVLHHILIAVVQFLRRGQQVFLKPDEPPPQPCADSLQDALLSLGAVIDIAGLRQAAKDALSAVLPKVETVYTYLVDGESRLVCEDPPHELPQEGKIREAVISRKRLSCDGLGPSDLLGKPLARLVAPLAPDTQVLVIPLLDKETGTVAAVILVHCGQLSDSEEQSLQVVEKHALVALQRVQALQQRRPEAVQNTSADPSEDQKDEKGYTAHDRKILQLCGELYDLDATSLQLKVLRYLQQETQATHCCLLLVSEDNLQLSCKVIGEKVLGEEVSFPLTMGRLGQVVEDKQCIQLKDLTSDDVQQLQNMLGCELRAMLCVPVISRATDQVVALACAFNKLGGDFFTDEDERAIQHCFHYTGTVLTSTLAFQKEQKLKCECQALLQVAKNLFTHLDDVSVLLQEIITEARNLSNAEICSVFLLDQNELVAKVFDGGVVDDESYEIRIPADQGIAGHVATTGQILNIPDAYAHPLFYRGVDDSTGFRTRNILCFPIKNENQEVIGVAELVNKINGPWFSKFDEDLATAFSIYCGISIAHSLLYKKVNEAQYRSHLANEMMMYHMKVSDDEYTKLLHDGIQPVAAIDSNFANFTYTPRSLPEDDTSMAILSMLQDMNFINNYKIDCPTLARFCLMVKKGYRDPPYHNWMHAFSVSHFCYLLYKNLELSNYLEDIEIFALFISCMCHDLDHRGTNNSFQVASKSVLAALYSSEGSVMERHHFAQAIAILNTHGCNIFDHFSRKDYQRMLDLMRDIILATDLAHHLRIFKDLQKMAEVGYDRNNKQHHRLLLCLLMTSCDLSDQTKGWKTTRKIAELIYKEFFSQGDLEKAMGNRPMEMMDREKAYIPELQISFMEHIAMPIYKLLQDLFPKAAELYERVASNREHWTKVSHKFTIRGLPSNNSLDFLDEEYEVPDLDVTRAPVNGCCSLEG
Nature of the data set: Inhibition of rat PDE2A expressed in baculovirus infected Sf9 cells at 100 nM using iFl-cAMP/iFl-cGMP as substrate by mobility shift assay relative to control.

For data set [9], the target named is cGMP-inhibited 3',5'-cyclic phosphodiesterase 3B (Homo sapiens) (UniProt Q13370). Nature of the data set: Inhibition of recombinant human N-terminal GST-tagged PDE3B (592 to end residues) expressed in baculovirus infected Sf9 cells at 100 nM using iFl-cAMP/iFl-cGMP as substrate by mobility shift assay relative to control.
Data set [10] addresses 3',5'-cyclic-AMP phosphodiesterase 4B (Homo sapiens) (UniProt Q07343). Kind of data set: Inhibition of recombinant full length human N-terminal GST-tagged PDE4B1 expressed in baculovirus infected Sf9 cells at 100 nM using iFl-cAMP/iFl-cGMP as substrate by mobility shift assay relative to control.
Data set [11] has as its target cGMP-specific 3',5'-cyclic phosphodiesterase (Homo sapiens) (UniProt O76074). Kind of data set: Inhibition of PDE5A1 (unknown origin) at 100 nM using iFl-cAMP/iFl-cGMP as substrate by mobility shift assay relative to control.
The target of data set [12] is Cone cGMP-specific 3',5'-cyclic phosphodiesterase subunit alpha' (Homo sapiens) (UniProt P51160). Kind of data set: Inhibition of PDE6C (unknown origin) at 100 nM using iFl-cAMP/iFl-cGMP as substrate by mobility shift assay relative to control.
Data set [13] has as its target High affinity 3',5'-cyclic-AMP phosphodiesterase 7A (Homo sapiens) (UniProt Q13946). Kind of data set: Inhibition of PDE7A (unknown origin) at 100 nM using iFl-cAMP/iFl-cGMP as substrate by mobility shift assay relative to control.
Data set [14] has as its target High affinity cAMP-specific and IBMX-insensitive 3',5'-cyclic phosphodiesterase 8A (Homo sapiens) (UniProt O60658). Kind of data set: Inhibition of recombinant full length human N-terminal GST-tagged PDE8A1 expressed in baculovirus infected Sf9 cells at 100 nM using iFl-cAMP/iFl-cGMP as substrate by mobility shift assay relative to control.
Data set [15] has as its target T4, High affinity cGMP-specific 3',5'-cyclic phosphodiesterase 9A (Homo sapiens, UniProt O76083). Nature of the data set: Inhibition of recombinant full length human N-terminal GST-tagged PDE9A2 expressed in baculovirus infected Sf9 cells at 100 nM using iFl-cAMP/iFl-cGMP as substrate by mobility shift assay relative to control.
For data set [16], the target named is T1, cAMP and cAMP-inhibited cGMP 3',5'-cyclic phosphodiesterase 10A. Nature of the data set: Inhibition of recombinant human N-terminal GST-tagged PDE10A1 ( 2 to 789 residues) expressed in baculovirus infected Sf9 cells at 100 nM using iFl-cAMP/iFl-cGMP as substrate by mobility shift assay relative to control.
Data set [17] addresses Dual 3',5'-cyclic-AMP and -GMP phosphodiesterase 11A (Mus musculus) (UniProt P0C1Q2). Nature of the data set: Inhibition of recombinant mouse N-terminal GST-tagged PDE11A (2 to 933 residues) expressed in baculovirus infected Sf9 cells at 100 nM using iFl-cAMP/iFl-cGMP as substrate by mobility shift assay relative to control.
Data set [18] concerns the target T1, cAMP and cAMP-inhibited cGMP 3',5'-cyclic phosphodiesterase 10A. Nature of the data set: Inhibition of Ca2+/calmodulin-induced recombinant human full length N-terminal GST-tagged PDE10A1 expressed in baculovirus infected Sf9 cells using cAMP as substrate pretreated for 10 mins followed by substrate addition and measured after 40 mins by kinase-Glo luminescence assay. The note with it: read-out: IC50. A general note: Kinase-Glo reads ATP consumption through a luciferase reaction.

The target of data set [19] is T4, High affinity cGMP-specific 3',5'-cyclic phosphodiesterase 9A. Nature of the data set: Inhibition of Ca2+/calmodulin-induced recombinant human full length N-terminal GST-tagged PDE9A2 expressed in baculovirus infected Sf9 cells using cGMP as substrate pretreated for 10 mins followed by substrate addition and measured after 60 mins by kinase-Glo luminescence assay. In a few lines:
(§2)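 Selectivity screen run as a PDE-Glo enzymatic-activity luminescence assay, with IC50 values determined against each counter-screen PDE isoform.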

Data set [20] has as its target T2, Dual specificity calcium/calmodulin-dependent 3',5'-cyclic nucleotide phosphodiesterase 1C. Kind of data set: Inhibition of Ca2+/calmodulin-induced full-length recombinant human N-terminal GST-tagged PDE1C expressed in baculovirus infected Sf9 insect cells using cAMP as substrate pretreated for 10 mins followed by substrate addition and measured after 30 mins by kinase-Glo luminescence assay. Put shortly: as §2

T2 sequence (Q14123 whole entry, the tested form may be a part): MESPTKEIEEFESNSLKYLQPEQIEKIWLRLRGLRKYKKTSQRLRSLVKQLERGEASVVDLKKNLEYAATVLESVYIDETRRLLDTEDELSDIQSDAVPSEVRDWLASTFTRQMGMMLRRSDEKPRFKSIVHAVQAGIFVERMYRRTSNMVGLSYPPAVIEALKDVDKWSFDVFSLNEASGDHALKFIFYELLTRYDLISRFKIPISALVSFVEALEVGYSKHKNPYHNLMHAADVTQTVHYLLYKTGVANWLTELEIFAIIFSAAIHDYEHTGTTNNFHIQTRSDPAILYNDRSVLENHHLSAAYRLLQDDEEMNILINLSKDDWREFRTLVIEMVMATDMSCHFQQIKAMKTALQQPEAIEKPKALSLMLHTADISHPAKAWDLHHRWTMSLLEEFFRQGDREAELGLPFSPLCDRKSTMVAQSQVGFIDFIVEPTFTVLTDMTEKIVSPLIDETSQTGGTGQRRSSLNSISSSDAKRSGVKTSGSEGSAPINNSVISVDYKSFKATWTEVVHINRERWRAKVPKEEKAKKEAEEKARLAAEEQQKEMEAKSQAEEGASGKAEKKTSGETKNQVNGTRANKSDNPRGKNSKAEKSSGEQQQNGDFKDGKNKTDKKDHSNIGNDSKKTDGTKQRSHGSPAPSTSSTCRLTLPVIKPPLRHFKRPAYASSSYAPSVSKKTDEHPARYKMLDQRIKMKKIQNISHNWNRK
T4 sequence (O76083 whole entry, the tested form may be a part): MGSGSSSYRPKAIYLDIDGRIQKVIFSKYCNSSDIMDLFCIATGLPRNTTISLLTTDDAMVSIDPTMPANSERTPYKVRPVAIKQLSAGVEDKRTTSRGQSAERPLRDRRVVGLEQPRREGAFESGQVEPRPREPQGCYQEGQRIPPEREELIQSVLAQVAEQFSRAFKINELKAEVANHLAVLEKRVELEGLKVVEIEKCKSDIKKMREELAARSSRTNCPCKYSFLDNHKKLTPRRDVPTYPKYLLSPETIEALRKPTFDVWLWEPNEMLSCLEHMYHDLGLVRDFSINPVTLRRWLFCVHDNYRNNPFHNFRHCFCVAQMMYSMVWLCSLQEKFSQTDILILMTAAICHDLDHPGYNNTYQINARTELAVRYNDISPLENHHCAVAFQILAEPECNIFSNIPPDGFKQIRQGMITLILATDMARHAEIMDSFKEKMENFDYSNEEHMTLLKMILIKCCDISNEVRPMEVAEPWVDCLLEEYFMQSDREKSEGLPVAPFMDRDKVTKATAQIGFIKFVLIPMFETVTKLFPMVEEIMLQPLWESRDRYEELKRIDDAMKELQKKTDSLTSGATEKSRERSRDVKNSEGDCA
T1 sequence (Q9Y233 whole entry): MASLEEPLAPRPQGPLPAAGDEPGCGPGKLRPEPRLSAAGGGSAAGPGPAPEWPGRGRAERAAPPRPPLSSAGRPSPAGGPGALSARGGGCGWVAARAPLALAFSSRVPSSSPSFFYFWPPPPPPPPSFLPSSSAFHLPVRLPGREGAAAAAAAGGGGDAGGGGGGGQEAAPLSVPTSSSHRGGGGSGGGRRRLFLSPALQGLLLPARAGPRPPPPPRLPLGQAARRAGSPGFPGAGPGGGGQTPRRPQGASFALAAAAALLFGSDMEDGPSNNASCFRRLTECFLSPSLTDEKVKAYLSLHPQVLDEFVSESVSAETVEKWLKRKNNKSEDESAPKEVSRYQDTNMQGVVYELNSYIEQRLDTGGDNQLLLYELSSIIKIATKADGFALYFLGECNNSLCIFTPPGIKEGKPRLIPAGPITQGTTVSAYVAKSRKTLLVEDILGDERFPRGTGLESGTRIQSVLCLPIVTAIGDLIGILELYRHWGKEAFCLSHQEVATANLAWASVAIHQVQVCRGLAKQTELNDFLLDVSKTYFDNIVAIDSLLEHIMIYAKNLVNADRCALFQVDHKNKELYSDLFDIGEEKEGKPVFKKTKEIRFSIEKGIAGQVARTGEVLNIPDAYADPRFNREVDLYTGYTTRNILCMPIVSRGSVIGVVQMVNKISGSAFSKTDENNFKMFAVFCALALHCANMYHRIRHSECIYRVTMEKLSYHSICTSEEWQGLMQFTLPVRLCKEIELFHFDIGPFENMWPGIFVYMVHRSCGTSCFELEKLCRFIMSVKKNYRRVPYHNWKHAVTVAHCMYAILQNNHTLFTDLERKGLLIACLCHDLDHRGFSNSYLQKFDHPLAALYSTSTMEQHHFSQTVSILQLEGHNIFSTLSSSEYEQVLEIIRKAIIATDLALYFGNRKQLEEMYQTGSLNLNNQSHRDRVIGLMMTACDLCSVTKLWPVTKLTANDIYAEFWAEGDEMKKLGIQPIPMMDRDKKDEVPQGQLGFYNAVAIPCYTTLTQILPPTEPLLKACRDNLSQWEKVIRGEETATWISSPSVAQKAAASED
High affinity cAMP-specific and IBMX-insensitive 3',5'-cyclic phosphodiesterase 8A (Homo sapiens), sequence (O60658 whole entry): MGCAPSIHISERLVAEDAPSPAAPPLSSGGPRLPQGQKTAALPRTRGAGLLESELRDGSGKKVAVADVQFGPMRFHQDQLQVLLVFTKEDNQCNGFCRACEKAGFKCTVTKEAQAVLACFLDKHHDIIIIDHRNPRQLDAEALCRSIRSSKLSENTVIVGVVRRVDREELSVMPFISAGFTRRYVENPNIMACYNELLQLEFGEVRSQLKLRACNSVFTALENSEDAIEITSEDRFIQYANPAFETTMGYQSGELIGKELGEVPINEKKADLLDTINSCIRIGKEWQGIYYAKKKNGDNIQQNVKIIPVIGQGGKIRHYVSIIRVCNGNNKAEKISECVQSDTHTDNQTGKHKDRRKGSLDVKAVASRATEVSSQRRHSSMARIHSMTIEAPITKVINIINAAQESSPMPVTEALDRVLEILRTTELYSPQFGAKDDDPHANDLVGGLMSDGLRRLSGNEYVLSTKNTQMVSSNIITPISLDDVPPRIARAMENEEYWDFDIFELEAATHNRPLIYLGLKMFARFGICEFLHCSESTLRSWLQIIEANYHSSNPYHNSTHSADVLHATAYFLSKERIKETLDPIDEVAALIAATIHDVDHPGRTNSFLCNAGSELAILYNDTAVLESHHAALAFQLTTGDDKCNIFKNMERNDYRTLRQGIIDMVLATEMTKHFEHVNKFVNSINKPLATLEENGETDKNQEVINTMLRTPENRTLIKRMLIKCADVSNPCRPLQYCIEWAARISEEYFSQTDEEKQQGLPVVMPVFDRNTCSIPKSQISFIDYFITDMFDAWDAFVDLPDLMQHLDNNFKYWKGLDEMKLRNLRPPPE
3',5'-cyclic-AMP phosphodiesterase 4B (Homo sapiens), sequence (Q07343 whole entry): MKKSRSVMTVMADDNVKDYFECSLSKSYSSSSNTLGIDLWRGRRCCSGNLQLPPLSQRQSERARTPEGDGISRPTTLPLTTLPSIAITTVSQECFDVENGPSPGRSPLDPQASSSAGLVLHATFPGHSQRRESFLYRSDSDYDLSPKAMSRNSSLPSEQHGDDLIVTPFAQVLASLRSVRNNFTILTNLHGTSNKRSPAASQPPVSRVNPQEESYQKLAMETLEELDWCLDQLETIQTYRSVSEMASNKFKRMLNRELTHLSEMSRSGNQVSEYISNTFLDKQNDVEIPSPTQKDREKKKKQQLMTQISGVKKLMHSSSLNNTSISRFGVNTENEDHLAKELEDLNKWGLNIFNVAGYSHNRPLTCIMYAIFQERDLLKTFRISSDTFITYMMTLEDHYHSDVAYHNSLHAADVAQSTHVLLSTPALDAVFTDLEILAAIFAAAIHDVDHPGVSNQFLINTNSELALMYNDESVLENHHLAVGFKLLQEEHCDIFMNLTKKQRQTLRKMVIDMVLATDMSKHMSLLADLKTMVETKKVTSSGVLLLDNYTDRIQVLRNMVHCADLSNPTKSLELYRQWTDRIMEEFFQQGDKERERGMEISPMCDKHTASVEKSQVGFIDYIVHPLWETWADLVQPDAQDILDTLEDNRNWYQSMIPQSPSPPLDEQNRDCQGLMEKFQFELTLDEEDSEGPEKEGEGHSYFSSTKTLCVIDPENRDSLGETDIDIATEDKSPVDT
High affinity 3',5'-cyclic-AMP phosphodiesterase 7A (Homo sapiens), sequence (Q13946 whole entry): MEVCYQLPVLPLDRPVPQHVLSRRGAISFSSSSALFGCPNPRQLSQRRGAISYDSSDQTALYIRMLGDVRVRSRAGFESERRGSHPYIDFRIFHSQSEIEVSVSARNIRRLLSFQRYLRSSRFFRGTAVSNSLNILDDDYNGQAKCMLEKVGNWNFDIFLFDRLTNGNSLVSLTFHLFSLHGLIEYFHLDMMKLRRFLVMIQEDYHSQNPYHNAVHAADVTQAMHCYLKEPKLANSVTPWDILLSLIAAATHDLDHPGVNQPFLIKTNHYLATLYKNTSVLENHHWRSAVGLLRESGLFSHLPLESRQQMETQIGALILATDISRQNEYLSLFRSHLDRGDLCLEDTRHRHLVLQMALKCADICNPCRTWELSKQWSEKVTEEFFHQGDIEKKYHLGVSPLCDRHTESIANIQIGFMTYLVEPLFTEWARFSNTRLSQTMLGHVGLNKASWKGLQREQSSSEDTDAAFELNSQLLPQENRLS

Consider `Cc1ncc(C)n2nc(-c3ccn4cc(-c5ccccc5)nc4c3)nc12`, for which the microsomal CLint in data set [1] turned out to be 68.9 µL/min/mg; in [2], 11.6 µL/min/mg; in data set [3] it was 28.9 µL/min/mg; in data set [4], 16.3 µL/min/mg. Further, the IC50 (as a rule, the concentration at which inhibition is half-maximal) in data set [5] worked out at 37 nM. The compound also gave a CLH in [6] of 68.8 µL/min/mg.
For the compound `Cc1ncc(C)n2nc(-c3ccc4nc(-c5ccccc5)[nH]c4c3)nc12`, the inhibition – broadly, the drop in the measured response relative to a control, in per cent – was 16% in [7]; 8% in [8]; -3% in [9]; 3% in data set [10]; 6% in data set [11]; -3% in data set [12]. The inhibition in [13] was 8%; in data set [14], -4%; in [15], -7%; in data set [16], 99%; in [17], 8%.
`Cc1ncc(C)n2nc(-c3ccn4cc(-c5ccccc5)nc4n3)nc12`: the figures for the IC50 in [18], in [19] and in [20] were 35 nM, over 10000 nM and over 10000 nM, respectively. The microsomal CLint is 5.6 µL/min/mg in data set [1], 1.8 µL/min/mg in data set [2], 0.6 µL/min/mg in data set [3] and 7.4 µL/min/mg in [4]. For the same compound, the inhibition in [7] worked out at 5%; in data set [8], 9%; in [9], 7%; in data set [10], 4%; in data set [11] it was 6%; in data set [12] it was 18%. In addition, the inhibition was 26% in [13]; -1% in data set [14]; -3% in data set [15]; 98% in data set [16]; 9% in data set [17].
